Here are results for eleven compounds from article PMC11462461 (Heliyon, 2024).

One series concerns HEK cells. The series can be described thus: MTT assay, normal kidney cells HEK. It counts as cell-based, Human. As to conditions: for IC50: Homo sapiens, HEK293, 48 h. Summed up: (§1)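 Cells were STR-authenticated and mycoplasma-tested (HEK was a gift; the others were from a national cell repository). They were cultured with 10 % FBS at 37 °C, with or without 5 % CO2, then plated in 96-well plates and allowed to attach overnight. Test compound was added at increasing concentrations for 48 h. Solubilized MTT formazan absorbance was read at 570 nm. At least three independent experiments were run.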

For series [1], the system named is HCT116 cells. The series can be described thus: Foci formation assay. It counts as cell-based, Human. Particulars: HCT116, 12 days, crystal violet.
Series [2] deals with HCT116 cells. The series can be described thus: Acridine orange/PI dual staining. It counts as cell-based, Human. Particulars: HCT116, 48 h.
For a further series, the system named is MDA-MB-231 cells. The series can be described thus: MTT assay, MDA-MB-231. It counts as cell-based. Particulars: Homo sapiens, MDA-MB-231, 48 h. In short, it runs like this:
as §1
(In general: Tetrazolium assays rely on reduction of a dye to a coloured formazan, in cell work by metabolically active cells.)

Series [3] has as its system HCT116 cells. The series can be described thus: MTT assay, HCT116. Particulars: Homo sapiens, HCT-116, 48 h. It counts as cell-based. Summed up:
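STR-authenticated, mycoplasma-tested HCT116 cells were grown in 10 % FBS medium at 37 °C. They were seeded in 96-well plates, left to attach overnight, and exposed to increasing concentrations of test compound for 48 h. DMSO-treated cells were the control. MTT formazan was solubilized and read at 570 nm. Experiments were repeated thrice, with SEM error bars.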

In series [4] the test system is HCT116 cells. Put plainly: Hoechst/PI double staining. Particulars: HCT116, 48 h. It counts as cell-based, Human.
The test system of the next series is HeLa cells. Put plainly: MTT assay, HeLa. As to conditions: Homo sapiens, 48 h. It counts as cell-based. In short, it runs like this:
as §1

For orientation: IC50 means the concentration at which inhibition is half-maximal. A lower IC50 goes with higher potency.

`COc1ccc(-c2cc(C(=O)Nc3ccccc3)c3cc(-c4ccccc4)ccc3n2)cc1` [Compound 7a, 2-(4-methoxyphenyl)-N,6-diphenylquinoline-4-carboxamide]: the “toxicity towards normal cell lines” value in the series on HEK cells (HeK) is reported as “less toxicity towards normal cell lines”. Also, the 50% inhibitory concentration (IC50) was greater than 50 µM in the series on HEK cells, 39.2 ± 0.13 µM in the series on MDA-MB-231 cells, 35.6 ± 0.06 µM with HCT116 cells [3] and 41.3 ± 0.06 µM with HeLa cells. The colony formation entry with HCT116 cells [1] is “inhibit colony formation of colon cancer cells in a concentration dependent manner”. Further, the “propidium iodide uptake (live/dead cells)” value in the series on HCT116 cells [2] is “propidium iodide uptake in concentration dependent manner”. Also, the “propidium iodide uptake and nuclear membrane deformation” value in the series on HCT116 cells [4] is on record as “uptake of propidium iodide in concentration dependent manner with nuclear membrane deformation in dead cells”.
Take `COc1ccc(-c2cc(C(=O)Nc3ccccc3)c3cc(-c4cc(F)ccc4OC)ccc3n2)cc1` [Compound 7b, 6-(5-Fluoro-2-methoxyphenyl)-2-(4-methoxyphenyl)-N-phenylquinoline-4-carboxamide]: the IC50 was greater than 50 µM with HEK cells, greater than 50 µM in the series on MDA-MB-231 cells, 43.3 ± 0.53 µM in the series with HCT116 cells [3] and 41.6 ± 0.58 µM in the series on HeLa cells.
`COc1ccc(-c2cc(C(=O)Nc3ccccc3)c3cc(-c4cc(Cl)ccc4F)ccc3n2)cc1` [Compound 7c, 6-(5-Chloro-2-fluorophenyl)-2-(4-methoxyphenyl)-N-phenylquinoline-4-carboxamide]: the IC50 in the series with HEK cells was greater than 50 µM; with MDA-MB-231 cells it was greater than 50 µM; in the series on HCT116 cells [3] it was 41.8 ± 0.16 µM; in the series on HeLa cells, 42.4 ± 0.37 µM.
As for `COc1ccc(-c2cc(C(=O)Nc3ccccc3)c3cc(-c4ccc(Cl)cc4)ccc3n2)cc1` [Compound 7d, 6-(4-chlorophenyl)-2-(4-methoxyphenyl)-N-phenylquinoline-4-carboxamide], the half-maximal inhibitory concentration (IC50) was greater than 50 µM in the series with HEK cells, greater than 50 µM with MDA-MB-231 cells, 39.8 ± 0.11 µM in the series on HCT116 cells [3] and 38.3 ± 0.25 µM with HeLa cells.
Regarding `COc1ccc(-c2cc(C(=O)Nc3ccccc3)c3cc(-c4cccs4)ccc3n2)cc1` [Compound 7e, 2-(4-methoxyphenyl)-N-phenyl-6-(thiophen-2-yl)quinoline-4-carboxamide], the IC50 with HEK cells, in the series on MDA-MB-231 cells, with HCT116 cells [3] and with HeLa cells was greater than 50 µM throughout.
Consider `COc1ccc(-c2cc(C(=O)Nc3ccccc3)c3cc(-c4cc(C)ccc4F)ccc3n2)cc1` [Compound 7f, 6-(2-Fluoro-5-methylphenyl)-2-(4-methoxyphenyl)-N-phenylquinoline-4-carboxamide], for which the IC50 in the series on HEK cells, in the series on MDA-MB-231 cells, in the series with HCT116 cells [3] and in the series with HeLa cells was greater than 50 µM each time.
On to `COc1ccc(-c2cc(C(=O)Nc3ccccc3)c3cc(-c4cnc(Cl)c(C)c4)ccc3n2)cc1` [Compound 7g, 6-(6-Chloro-5-methylpyridin-3-yl)-2-(4-methoxyphenyl)-N-phenylquinoline-4-carboxamide], for which the IC50 in the series with HEK cells, with MDA-MB-231 cells, in the series on HCT116 cells [3] and with HeLa cells was greater than 50 µM in each case.
Regarding `O=C(Nc1ccccc1)c1cc(-c2ccccc2)nc2ccc(-c3ccccc3)cc12` [Compound 7h, N,2,6-triphenylquinoline-4-carboxamide], the IC50 was greater than 50 µM in the series with HEK cells, 46.3 ± 0.18 µM in the series on MDA-MB-231 cells, 41.6 ± 0.11 µM in the series with HCT116 cells [3] and 43.3 ± 0.31 µM in the series on HeLa cells.
The corresponding values for `COc1ccc(F)cc1-c1ccc2nc(-c3ccccc3)cc(C(=O)Nc3ccccc3)c2c1` [Compound 7i, 6-(5-Fluoro-2-methoxyphenyl)-N,2-diphenylquinoline-4-carboxamide] are greater than 50 µM, greater than 50 µM, 44.2 ± 0.08 µM and greater than 50 µM.
With `COc1ccc(F)cc1-c1ccc2nc(-c3ccc(F)cc3)cc(C(=O)Nc3ccccc3)c2c1` [Compound 7j, 6-(5-Fluoro-2-methoxyphenyl)-2-(4-fluorophenyl)-N-phenylquinoline-4-carboxamide], the IC50 was greater than 50 µM in the series on HEK cells, greater than 50 µM in the series on MDA-MB-231 cells, 42.5 ± 0.23 µM in the series on HCT116 cells [3] and greater than 50 µM in the series on HeLa cells.
In the case of `COc1cccc2c1C(=O)c1c(O)c3c(c(O)c1C2=O)C[C@@](O)(C(=O)CO)C[C@@H]3O[C@H]1C[C@H](N)[C@H](O)[C@H](C)O1` [Doxorubicin, reference compound], the IC50 in the series with HEK cells was 8.23 ± 0.73 µM; in the series on MDA-MB-231 cells, 5.32 ± 0.11 µM; in the series with HCT116 cells [3], 1.26 ± 0.09 µM; in the series on HeLa cells, 5.04 ± 0.41 µM.
